Where two headings read alike, the source gives them in different places.
Key:
[1] = assay type: in vivo, mice; conditions: for Detection in the brain: oral administration; for Detection in plasma: mice sacrificed 12 h after food intake
How it was run: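 Male C57BL/6 mice, 7 weeks old, fed a high-fat diet with 1% w/w orange peel extract for 6 weeks, with 0.65% carnitine in drinking water. Tissues were homogenized under liquid nitrogen. Tissues, plasma (cardiac puncture, EDTA) and urine were extracted in methanol with 0.1% DMSO; taxifolin was the internal standard. Separation on a C30 column with a formic acid water/acetonitrile gradient; positive ESI, SRM. Values expressed as tissue–peel ratio.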

[2] = assay type: in vivo, mice; conditions: by number of metabolites identified
How it was run: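 Male C57BL/6 mice, from 7 weeks old, given high-fat chow containing 1% w/w orange peel extract for 6 weeks, with 0.65% carnitine in water. Methanol/0.1% DMSO extracts were run by UHPLC on a C30 column at 40 °C, 0.1% formic acid water/acetonitrile gradient 2–100% B, 0.2 mL min−1, with Q-Exactive Orbitrap detection. Metabolites were assigned to parent PMFs by key-ion patterns.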

[3] = following intraperitoneal administration; cited from earlier work
[4] = test system: acetylcholinesterase; conditions: cortex and hippocampus; cited from earlier work
[5] = test system: spatial learning impairments induced by Aβ1-42; conditions: oral administration for four weeks; cited from earlier work

Structure (SMILES): COc1ccc(-c2oc3c(OC)c(OC)cc(O)c3c(=O)c2OC)cc1OC [PMF 9, 5-hydroxy-3,7,8,3′,4′-pentamethoxyflavone]
- Detection in the brain [1]: not detected
- Detection in the liver [1]: detected

Structure (SMILES): COc1ccc(-c2oc3c(OC)c(OC)c(OC)c(O)c3c(=O)c2OC)cc1OC [PMF 11, 5-hydroxy-3,6,7,8,3′,4′-hexamethoxyflavone]
- Detection in the brain [1]: not detected
- Detection in the liver [1]: not detected

Structure (SMILES): COc1ccc(-c2cc(=O)c3c(O)c(OC)c(OC)c(OC)c3o2)cc1OC [PMF 8, 5-hydroxy-6,7,8,3′,4′-pentamethoxyflavone]
- Extent of metabolism among the 11 PMFs [2]: most extensively metabolized
- Detection in the brain [1]: not detected
- Feces-peel ratio relative to that of PMF 11 ([1]; feces): twice as high
- Detection in the kidney [1]: detected
- Detection in the liver [1]: detected
- Detection in the testes ([1]; testes): detected
- Testes-to-peel ratio relative to the detected major PMFs 1 and 4 ([1]; testes): 10 to 14 times

Structure (SMILES): COc1cc(-c2cc(=O)c3c(OC)c(OC)c(OC)c(OC)c3o2)ccc1O [4′-demethylnobiletin]
- Detection in the brain [3]: detected in the brain

Structure (SMILES): COc1ccc(-c2cc(=O)c3c(OC)c(OC)c(OC)c(OC)c3o2)cc1 [PMF 6, tangeretin]
- Detection in the brain [1]: found
- Detection in the kidney [1]: detected
- Detection in the liver [1]: detected
- Detection in plasma [1]: detected
- Detection in the testes ([1]; testes): not detected

Structure (SMILES): COc1ccc(-c2oc3c(OC)c(OC)c(OC)c(OC)c3c(=O)c2OC)cc1OC [PMF 5, 3,5,6,7,8,3′,4′-heptamethoxyflavone]
- Detection in the brain [1]: found
- Detection in the liver [1]: detected
- Detection in plasma [1]: detected
- Detection in the testes ([1]; testes): not detected

Structure (SMILES): COc1ccc(-c2cc(=O)c3c(OC)c(OC)c(OC)c(OC)c3o2)cc1OC [PMF 3, nobiletin]
- Extent of metabolism among the 11 PMFs [2]: most extensively metabolized
- Acetylcholinesterase activity [4]: enhanced
- Detection in the brain [1]: found
- Detection in the kidney [1]: detected
- Detection in the liver [1]: detected
- Detection in plasma [1]: detected
- Detection in the testes ([1]; testes): not detected
- Urine–peel ratio relative to other non-hydroxylated PMFs ([1]; urine): approximately two times higher
- Effect on spatial learning impairments induced by Aβ1-42, Morris water maze test [5]: prevent spatial learning impairments

Structure (SMILES): COc1ccc(-c2cc(=O)c3c(OC)c(OC)c(OC)cc3o2)cc1OC [PMF 10, sinensetin]
- Detection in the brain [1]: found
- Detection in the liver [1]: detected

Structure (SMILES): COc1ccc(-c2cc(=O)c3cc(OC)c(OC)c(OC)c3o2)cc1OC [PMF 1, 6,7,8,3′,4′-pentamethoxyflavone]
- Detection in the brain [1]: found
- Detection in plasma [1]: detected
- Detection in the testes ([1]; testes): detected

From paper PMC12519076 (RSC Advances, 2025)
